The source of these data is article PMC4091826 (Molecular Biology of the Cell, 2014).

No end group written: not given here.

The test system of data set [1] is human mtHsp70. The data set is described as follows: Single-turnover basal ATPase assay, human mtHsp70. It counts as biochemical. Particulars: 25°C, buffer A, versus wild type, Figure 1C. A digest of the protocol: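 Purified protein (100 μg) was loaded on ice for 3 min with 50 μM ATP and 25 μCi [γ-32P]ATP in buffer A (25 mM HEPES-KOH pH 7.5, 100 mM KCl, 10 mM Mg(OAc)2). Complexes were isolated immediately on Sephadex G50 and frozen in liquid nitrogen; they contained 1 μM protein. Hydrolysis was then run at 25°C in buffer alone, without stimulators.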

The test system of data set [2] is human mtHsp70. The data set is described as follows: Stimulation of ATPase activity by P5 peptide, human mtHsp70. Particulars: 250-fold molar excess of P5; Figure 1D. It counts as biochemical. The gist of the method:
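Human mtHsp70[ATP] complexes were formed by incubating 100 μg protein with 50 μM ATP and 25 μCi [γ-32P]ATP on ice for 3 min in buffer A (25 mM HEPES-KOH pH 7.5, 100 mM KCl, 10 mM Mg(OAc)2). Complexes were isolated by Sephadex G50 (1 μM protein) and snap-frozen. Single-turnover hydrolysis was run at 25°C in buffer A, either alone (basal) or with P5 peptide.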

For data set [3], the system named is human mtHsp70. As to conditions: versus wild type; ref Goswami et al., 2010; cited from earlier work.
Data set [4] deals with human mtHsp70. As to conditions: ref Goswami et al., 2010; cited from earlier work.
Data set [5] deals with fluorescein-labeled P5 peptide (F-P5). The data set can be described thus: Fluorescence anisotropy equilibrium binding of F-P5 peptide to Ssc1 proteins. As to conditions: F-P5, versus wild type. (In general: Fluorescence polarisation rises when a labelled molecule tumbles more slowly, as on binding a larger partner.)
Data set [6] deals with Ssc1. The data set is described as follows: Single-turnover basal ATPase assay, Ssc1. As to conditions: 25°C, buffer A, versus wild type. It counts as biochemical, S. cerevisiae.
In data set [7] the test system is Ssc1. The data set is described as follows: ATP-induced substrate release by fluorescence anisotropy, Ssc1. As to conditions: 2.5 mM ATP, 5 μM Ssc1[F-P5], anisotropy decrease up to 5 min. The data set is classed as biochemical, S. cerevisiae.
In a further data set the test system is yeast cells. The data set is described as follows: Growth phenotype. The data set is classed as cell-based, S. cerevisiae. As to conditions: minimal medium or 5-FOA medium, serial dilutions.
Data set [8] concerns Ssc1. The data set can be described thus: Limited proteolytic cleavage by trypsin. It counts as biochemical, S. cerevisiae. Particulars: 1:100 (wt/wt) trypsin, 25°C, SDS-PAGE.
Another data set relates to Tim44. The data set is described as follows: Coimmunoprecipitation of Ssc1 with Tim44. As to conditions: mitochondrial lysates, anti-Ssc1, presence or absence of 1 mM ATP; Figure 6A. It counts as binding, S. cerevisiae.
The next data set has as its system Hsp60. The data set is described as follows: Hsp60 precursor accumulation assay. It counts as cell-based, S. cerevisiae. As to conditions: shift to 37°C for 2 h, immunoblot; Figure 6B. The gist of the method: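 Yeast strains were grown in YPD at 28°C to early log phase, then shifted to 37°C for 2 h. Cells equivalent to 2 OD A600 were taken before and after the shift and lysed in 0.1 N NaOH. Whole-cell extracts were run on SDS–PAGE and immunoblotted for Hsp60 to detect its precursor (p) and mature (m) forms.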
Background: In western blotting, separated proteins are transferred to a membrane and probed.

A further data set relates to Cytb2(47)-DHFR. The data set can be described thus: In vitro import kinetics of Cytb2. It counts as biochemical, S. cerevisiae. Particulars: isolated mitochondria, 37°C preincubation; Figure 6, C and D. A digest of the protocol:
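Saturating purified precursor plus 8 mM each ATP and NADH added. Time points stopped with valinomycin, then proteinase K (quenched with PMSF). Anti-DHFR immunoblot; intermediate form plotted over time, maximum wild-type import set as 100%.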

Another data set has as its system mitochondrial mass. The data set is described as follows: Mitochondrial mass estimation by 10-N-nonyl acridine orange flow cytometry. The data set is classed as cell-based, S. cerevisiae. As to conditions: in comparison to wild type; Figure 6E. A digest of the protocol:
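Per strain, cells equal to 0.2 OD at A600 were stained with 10-N-nonyl acridine orange, a cardiolipin-binding dye, and analysed by flow cytometry to estimate total mitochondrial mass.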

Data set [9] has as its target T1, Ssc1 (yeast mtHsp70), wild type, hexahistidine-tagged, purified (S. cerevisiae, UniProt P0CS90 24-654). The data set is described as follows: fluorescence polarisation.
In data set [10] the target is T2, Ssc1 E467A, hexahistidine-tagged, purified (S. cerevisiae, UniProt P0CS90 24-654, E467A). The data set can be described thus: fluorescence polarisation.
In data set [11] the target is human mtHsp70, wild type, hexahistidine-tagged, purified (human, UniProt P38646 47-679). The data set is described as follows: fluorescence polarisation.
Data set [12] concerns the target T1, Ssc1 (yeast mtHsp70), wild type, …. The data set can be described thus: fluorescence polarisation. This is another data set of the same source.
Data set [13] has as its target T2, Ssc1 E467A, hexahistidine-tagged, …. The data set can be described thus: fluorescence polarisation. The source holds these as a separate data set.
Data set [14] deals with T1, Ssc1 (yeast mtHsp70), wild type, …. The data set is described as follows: fluorescence polarisation. The source holds these as a separate data set.
Target sequence in this assay (P0CS90 24-654): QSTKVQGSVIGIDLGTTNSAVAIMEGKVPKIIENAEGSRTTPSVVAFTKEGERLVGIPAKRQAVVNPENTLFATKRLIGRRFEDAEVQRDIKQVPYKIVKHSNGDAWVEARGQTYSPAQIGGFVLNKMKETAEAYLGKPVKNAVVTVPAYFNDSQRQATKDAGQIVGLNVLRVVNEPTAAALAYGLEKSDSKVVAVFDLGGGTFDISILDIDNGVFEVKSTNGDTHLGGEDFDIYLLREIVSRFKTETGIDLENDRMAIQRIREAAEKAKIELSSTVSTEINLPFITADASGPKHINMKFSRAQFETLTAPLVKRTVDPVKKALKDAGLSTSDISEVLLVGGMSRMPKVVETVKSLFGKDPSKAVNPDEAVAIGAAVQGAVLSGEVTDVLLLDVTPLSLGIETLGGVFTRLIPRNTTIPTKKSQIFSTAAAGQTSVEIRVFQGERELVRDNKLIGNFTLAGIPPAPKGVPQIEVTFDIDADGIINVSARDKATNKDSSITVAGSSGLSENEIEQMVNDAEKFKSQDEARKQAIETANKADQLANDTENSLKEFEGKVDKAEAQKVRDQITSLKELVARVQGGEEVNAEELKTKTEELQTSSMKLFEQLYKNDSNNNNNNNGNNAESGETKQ
For data set [15], the target named is T2, Ssc1 E467A, hexahistidine-tagged, …. The data set can be described thus: fluorescence polarisation. The source holds these as a separate data set.
In the next data set the target is Ssc1 D411R, purified (S. cerevisiae, UniProt P0CS90 24-654, D411R). The data set is described as follows: fluorescence polarisation.
For data set [16], the target named is Ssc1 E467A-D411R, purified (S. cerevisiae, UniProt P0CS90 24-654, D411R | E467A). The data set is described as follows: fluorescence polarisation.

One may read the kon as the rate constant with which the complex forms. A high value points to faster complex formation. By koff is commonly meant the first-order rate constant of dissociation. The low end stands for slow dissociation, the high end for fast dissociation. Usually Kd stands for the constant that tells how readily two partners part at equilibrium. A low value points to higher affinity.

human mtHsp70, wild type, hexahistidine-tagged, purified, sequence (P38646 47-679): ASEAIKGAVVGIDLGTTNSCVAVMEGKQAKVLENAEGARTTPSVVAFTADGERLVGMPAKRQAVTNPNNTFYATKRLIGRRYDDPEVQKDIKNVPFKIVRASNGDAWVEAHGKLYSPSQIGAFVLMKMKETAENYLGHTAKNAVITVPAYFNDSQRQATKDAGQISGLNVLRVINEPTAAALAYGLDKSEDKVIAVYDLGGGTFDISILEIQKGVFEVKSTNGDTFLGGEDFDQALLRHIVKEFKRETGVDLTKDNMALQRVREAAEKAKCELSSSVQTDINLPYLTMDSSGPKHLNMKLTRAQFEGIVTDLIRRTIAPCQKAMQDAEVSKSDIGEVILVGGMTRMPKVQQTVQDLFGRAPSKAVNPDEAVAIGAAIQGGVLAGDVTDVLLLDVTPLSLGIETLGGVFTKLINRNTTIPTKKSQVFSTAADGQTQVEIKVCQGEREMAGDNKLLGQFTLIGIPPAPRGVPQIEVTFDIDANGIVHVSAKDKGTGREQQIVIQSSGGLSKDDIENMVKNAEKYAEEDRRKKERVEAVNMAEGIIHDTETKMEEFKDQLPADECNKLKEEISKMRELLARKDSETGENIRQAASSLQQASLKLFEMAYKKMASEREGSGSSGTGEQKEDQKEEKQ

mtHsp70Q488A: the “fold enhancement in basal ATPase activity” value in the data set with human mtHsp70 [1] worked out at 2.75 fold. Further, the “stimulation of ATPase activity by P5 substrate peptide, in words” value in the data set with human mtHsp70 [2] is recorded as “marked decrease in stimulation of ATPase activity by P5 substrate peptide”.
Consider mtHsp70G489E, for which, in the data set on human mtHsp70 [2], the “stimulation of ATPase activity by P5 substrate peptide, in words” value is reported as “marked decrease in stimulation of ATPase activity by P5 substrate peptide”. The “elevated basal rate of ATP hydrolysis” value in the data set with human mtHsp70 [3] is given as “fivefold elevated”. Further, the “loss in stimulation of ATPase activity by peptide substrates” value with human mtHsp70 [4] is on record as 70%.

B1: E467A (protein)
chain: QSTKVQGSVIGIDLGTTNSAVAIMEGKVPKIIENAEGSRTTPSVVAFTKEGERLVGIPAKRQAVVNPENTLFATKRLIGRRFEDAEVQRDIKQVPYKIVKHSNGDAWVEARGQTYSPAQIGGFVLNKMKETAEAYLGKPVKNAVVTVPAYFNDSQRQATKDAGQIVGLNVLRVVNEPTAAALAYGLEKSDSKVVAVFDLGGGTFDISILDIDNGVFEVKSTNGDTHLGGEDFDIYLLREIVSRFKTETGIDLENDRMAIQRIREAAEKAKIELSSTVSTEINLPFITADASGPKHINMKFSRAQFETLTAPLVKRTVDPVKKALKDAGLSTSDISEVLLVGGMSRMPKVVETVKSLFGKDPSKAVNPDEAVAIGAAVQGAVLSGEVTDVLLLDVTPLSLGIETLGGVFTRLIPRNTTIPTKKSQIFSTAAAGQTSVEIRVFQGARELVRDNKLIGNFTLAGIPPAPKGVPQIEVTFDIDADGIINVSARDKATNKDSSITVAGSSGLSENEIEQMVNDAEKFKSQDEARKQAIETANKADQLANDTENSLKEFEGKVDKAEAQKVRDQITSLKELVARVQGGEEVNAEELKTKTEELQTSSMKLFEQLYKNDSNNNNNNNGNNAESGETKQ
As for B1, the “fold reduced affinity for the substrate vs wild type” value in [5] is around 8.6 fold. Also, in the data set with Ssc1 [6], the “fold increase in basal ATPase activity” value came out at 4.85 fold. In addition, the “substrate (peptide) release upon ATP addition” value in the data set on Ssc1 [7] was around 38%. In addition, in the data set with yeast cells, the “growth phenotype, in words” value was “viable at 30 °C but displayed temperature sensitivity at 34 and 37 °C”. Also, in the data set on Ssc1 [8], the “trypsin cleavage pattern, in words” value was “the 30-kDa bands were very unstable and rapidly degraded further into smaller-sized fragments”. Moreover, the “interaction with Tim44, in words” value with Tim44 is given as “interacted negligibly with Tim44 even in the absence of ATP”. Besides, in the data set with Hsp60, the “Hsp60 precursor accumulation, in words” value was “significant levels of Hsp60 precursor form as compared with wild type”. The “rate of precursor translocation into mitochondria, in words” value with Cytb2(47)-DHFR is reported as “impairment in translocation rate”. Also, the “reduction in mitochondrial mass” value in the data set on mitochondrial mass is 30%.
As to CALLLSAPRR (also: fluorescein label, position not given here) [fluorescein-labeled P5 peptide], the kon turned out to be 14000 M⁻¹ s⁻¹ in data set [9] and 3400 M⁻¹ s⁻¹ in [10]. Also, the binding result in [11] is “binds”; with Ssc1 D411R, purified, “binds”; in data set [16], “binds”. Moreover, the koff in data set [12] was 0.0023 ± 3.47e-05 s⁻¹; in [13] it was 0.0039 ± 0.000131 s⁻¹. The Kd in data set [14] was determined as 0.2 ± 0.037 µM; in data set [15] it was 1.75 ± 0.269 µM.
